Assay outcomes: PubChem BioAssay, Johns Hopkins Ion Channel Center
TRPC4 act: activators of mouse TRPC4 channel, primary screen, Fluo4 calcium, HEK293 TRPC4beta/mu-opioid cells; Short transient receptor potential channel 4 (Mus musculus), Q9QUQ5; Fluo4 calcium fluorescence; active compounds read high; B-score at 10 µM; actives 0.49% (n = 310,000); AID 2237, 2010;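 active = B-score above 5 SD of library B-scores, and initial fluorescence ratio not above library mean plus 5 SD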;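 note: positive B-score marks a calcium rise read as TRPC4 activation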
Target sequence (Q9QUQ5 whole entry, looked up): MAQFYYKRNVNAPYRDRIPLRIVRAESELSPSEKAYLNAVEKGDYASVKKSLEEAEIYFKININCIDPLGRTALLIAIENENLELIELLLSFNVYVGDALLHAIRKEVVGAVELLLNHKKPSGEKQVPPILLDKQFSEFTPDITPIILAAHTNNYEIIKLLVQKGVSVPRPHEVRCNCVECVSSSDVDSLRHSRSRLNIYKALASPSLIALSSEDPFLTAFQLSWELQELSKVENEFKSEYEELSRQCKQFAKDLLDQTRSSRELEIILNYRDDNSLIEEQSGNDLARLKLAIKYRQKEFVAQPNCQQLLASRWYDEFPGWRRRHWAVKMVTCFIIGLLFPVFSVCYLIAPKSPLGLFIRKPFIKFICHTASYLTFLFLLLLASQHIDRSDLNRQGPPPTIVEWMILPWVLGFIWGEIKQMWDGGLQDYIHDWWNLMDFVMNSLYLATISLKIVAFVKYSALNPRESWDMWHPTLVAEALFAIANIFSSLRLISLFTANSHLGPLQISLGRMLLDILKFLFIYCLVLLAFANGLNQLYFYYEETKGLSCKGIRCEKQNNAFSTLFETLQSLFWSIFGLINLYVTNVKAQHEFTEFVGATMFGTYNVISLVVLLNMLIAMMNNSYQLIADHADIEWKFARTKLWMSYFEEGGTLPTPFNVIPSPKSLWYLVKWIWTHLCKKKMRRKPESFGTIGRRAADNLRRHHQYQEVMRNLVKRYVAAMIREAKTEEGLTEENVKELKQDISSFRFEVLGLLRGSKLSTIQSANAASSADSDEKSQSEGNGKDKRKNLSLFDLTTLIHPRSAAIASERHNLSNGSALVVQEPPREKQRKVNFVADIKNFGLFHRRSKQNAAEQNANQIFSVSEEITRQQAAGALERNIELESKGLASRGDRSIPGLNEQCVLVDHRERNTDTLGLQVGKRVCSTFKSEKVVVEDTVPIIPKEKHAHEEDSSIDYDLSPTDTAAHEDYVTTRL
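Material: TRPC4beta and mu-opioid receptor HEK293 stable cells | Incubation: 45 min room-temperature Fluo4 loading, 110 s read | Detection: Kinetic Fluo4 calcium fluorescence | Measure: Integrated baseline-normalised fluorescence ratio, converted to per-well B score | Benchmarks: Low control buffer alone, high control maximal DAMGO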
TRPC4 inh: inhibitors of mouse TRPC4 channel, primary screen, Fluo4 calcium, HEK293 TRPC4beta/mu-opioid cells; DAMGO-evoked Fluo4 calcium flux; active compounds read low; AID 2247, 2010; B-score at 10 µM; actives 0.39% (n = 300,000);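 active = B-score over 3 SD under the library average, no early fluorescence shift, positive overall ratio signal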
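Test system – stable TRPC4beta/mu-opioid receptor HEK293 cells · Probe or stimulus – DAMGO, a submaximal dose followed by a maximal one · Dosing – one concentration per compound · Signal – Fluo4 calcium fluorescence by kinetic imaging, 5 s 1 Hz baseline · Evaluation – per-well B score of integrated baseline-normalized Fluo4 ratio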
TRPC4 potent: positive allosteric modulators of TRPC4, primary screen, cell-based, mouse TRPC4beta, HEK293 mu-opioid, Fluo-4 calcium | DAMGO EC20, Fluo-4 Ca2+ flux; active compounds read high | actives 0.42% (n = 310,000) | B-score at 10 µM | Short transient receptor potential channel 4 (Mus musculus), Q9QUQ5 | AID 2227, 2009;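 active = B-score of calcium response area above 5 SD of library B-scores, with initial fluorescence ratio within 5 SD of library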
TRPC6 inhibitor: mouse TRPC6 channel inhibitors, primary screen, cell-based, HEK293, membrane potential dye; Short transient receptor potential channel 6 (Mus musculus), Q61143; ACh-evoked depolarization; active compounds read low; B-score at 10 µM; actives 1.1% (n = 310,000); AID 2553, 2010;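 active = B-score under library mean minus 3 SD, initial fluorescence not abnormally high, positive integrated signal ratio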;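 note: B-score derived from integrated fluorescence ratio over the kinetic read; more negative B-score means stronger inhibition of depolarization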
TRPC6 activator: mouse TRPC6 channel activators, primary screen, cell-based, HEK293, membrane potential dye | actives 0.13% (n = 310,000) | B-score at 10 µM | AID 2550, 2010 | HEK293-TRPC6 membrane potential dye fluorescence; active compounds read high;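 active = B-score of the integrated fluorescence ratio above library mean plus 3 SD, and starting fluorescence ratio within library mean plus 5 SD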;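 note: higher score means more depolarization so channel activation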
Large screens that a line does not name were inactive. Compounds with a hit are over-represented: about 2.3% of the library has one in this group of screens.

COc1cccc(CNCCc2c[nH]c3ccccc23)c1OCc1ccccc1	none
CCc1ccc2nc3n[nH]c(N)c3cc2c1	TRPC4 act 68
Cc1cc(C)c2nc(N(CCCN(C)C)C(=O)C3=COCCO3)sc2c1	none
C=Cn1cc[n+](CC(=O)c2ccc(-c3ccccc3)cc2)c1	none
CCOC(=O)C1=C(CN2CCN(C(=O)c3ccco3)CC2)NC(=O)NC1c1ccc(C)cc1 (stereo not given)	none
CCOc1ccc(N(CC(=O)N2CCCC2)S(=O)(=O)c2ccc(Cl)cc2)cc1	none
CCOC(=O)C1(CCOc2ccccc2)CCN(Cc2cccc(-n3cccn3)c2)CC1	TRPC4 act 98
COc1ccc(/C=N/NC(=O)c2ccc(F)cc2)cc1CN1CCc2cc(OC)c(OC)cc2C1C (stereo not given)	TRPC4 inh -6
CN(C)C(=O)c1c(NC(=O)c2ccccc2)sc2c1CCC2	none
COc1ccc(OC)c(CNc2nc3ccccc3n2CCN2CCCCC2)c1	none
CC(=O)NCCC(=O)Nc1cc(S(=O)(=O)N2CCCCC2)ccc1Oc1ccccc1	none
COC(=O)[C@H](C)NC(=O)Nc1cccc(Br)c1	none
CCCc1cc(C(=O)Cc2ccc(C(=O)OCC)o2)c(O)cc1O	TRPC6 inhibitor -5.46
COc1cc(C2NCCc3c2[nH]c2ccccc32)ccc1OC(C)C (stereo not given)	TRPC6 inhibitor -6.09
Cc1nnc(SCCn2c(N3CCCCCC3)nc3c2c(=O)[nH]c(=O)n3C)s1	none
COc1ccc(/C=N/NC(=O)c2nn(-c3ccccc3)c(=O)c3c(N)scc23)cc1	none
Cc1cccc(NC(=S)N(CCCN(C)C)Cc2cc3cc4c(cc3[nH]c2=O)OCO4)c1	none
Cc1cccc(N2CC(C(=O)Nc3ccc(S(=O)(=O)Nc4nccs4)cc3)CC2=O)c1C (stereo not given)	none
S=C1NCN(C2CCCCC2)CN1CCc1ccccc1	none
O=C(NCc1ccco1)c1ccc(Cl)cc1[N+](=O)[O-]	none
COc1c2c(cc3c1C(CC(O)Cc1ccccc1)N(C)CC3)OCO2 (stereo not given)	TRPC4 act 96
CCOC(=O)C1CCCN(C(=O)CCCn2nnnc2CN2CCOCC2)C1 (stereo not given)	TRPC4 potent 23
CCN1CCCC1CNS(=O)(=O)c1c(C)cc(C)cc1C (stereo not given)	TRPC4 act 86
Cc1cc(C)cc(NC(=O)c2nnn(Cc3cc(C)ccc3C)c2N)c1	TRPC4 potent 17
COC(=O)Cn1cnc2c(cnn2-c2ccc(C)cc2)c1=O	none
CCCCC(=O)NC(=S)NNC(=O)c1ccc(Cl)cc1Cl	TRPC4 act 165
CCOC(=O)c1cn(CC)c2cc(N3CCN(C)CC3)c(F)cc2c1=O	none
O=C(NCCNC1CCC(c2ccccc2)CC1)c1cccs1 (stereo not given)	TRPC4 act 158
CC1CCCCN1S(=O)(=O)c1ccc(C(=O)N(CCCN(C)C)c2nc3ccc(Br)cc3s2)cc1 (stereo not given)	TRPC4 act 143
CC1CC(C)CN(CCCNC(=O)c2csc3c2CCCC3)C1 (stereo not given)	TRPC4 act 82
COc1ccc(C(C(=O)NC2CCCCC2)N(C(=O)Cc2c[nH]c3ccccc23)c2ccccc2C)cc1OC (stereo not given)	TRPC4 potent 11
O=C1CC(N2CCN(c3nc4ccccc4s3)CC2)C(=O)N1c1cccc(F)c1 (stereo not given)	TRPC4 potent 10
CN(C)C(CNC(=S)Nc1cccc(Cl)c1)c1cccnc1 (stereo not given)	TRPC4 act 93
COc1ccc(SC[C@H](Cc2ccccc2)N2CCN(C)CCC2=O)cc1	TRPC4 inh -8
Cc1c(NC(=O)C(C)Sc2ncnc3ccccc23)c(=O)n(-c2ccccc2)n1C (stereo not given)	none
O=C(COC(=O)c1cccc([N+](=O)[O-])c1)c1ccc2c(c1)OCO2	TRPC4 inh -7
COc1ccc(CNc2nc3ccccc3n2CCN2CCCCC2)cc1	none
CCNc1oc(-c2cccc3ccccc23)nc1C#N	none
O=C(N/N=C/c1ccccc1F)NC1CCCCC1	TRPC4 act 177, TRPC4 potent 21
O=C(c1c(F)cccc1F)N1CCCC(c2nc(-c3cccs3)no2)C1 (stereo not given)	none
CCCSc1cc(N)cc([N+](=O)[O-])c1	TRPC4 inh -5
NC(=O)CC(NC(=O)Cc1ccc(Br)cc1)c1ccc(NC2CCN(Cc3ccccc3)CC2)c([N+](=O)[O-])c1 (stereo not given)	none
CCN1CCN(c2ccc(S(=O)(=O)N3CCCCC3)cc2NC(=O)c2cccc(C(F)(F)F)c2)CC1	TRPC4 potent 29
c1coc(CN=C2NC(=NCc3ccco3)c3ccccc32)c1	TRPC4 inh -7
S=C(NCCc1cnc[nH]1)NC1CCCC1	TRPC4 act 98
Cc1ccc(NC(=O)c2ccc(NS(=O)(=O)/C=C/c3ccccc3)cc2)nc1	none
CC(=O)Nc1ccc(C(=O)CSc2cc(C)c3cccc(C)c3n2)cc1	none
CN(C)c1ccc(C(C(=O)NCc2ccccc2)N(Cc2ccco2)C(=O)c2snc(C(N)=O)c2N)cc1 (stereo not given)	none
Cn1c(N2CCN(C(=O)Nc3ccc(C(F)(F)F)cc3)CC2)nc2ccccc21	TRPC4 act 94
NC1=NC[C@H](CC2CCCCC2)N1CCc1cc(C(F)(F)F)cc(C(F)(F)F)c1	TRPC4 act 67
Cc1cc(-c2nnc(SCC(=O)Nc3cccc(Cl)c3)n2N)n[nH]1	none
CCCCCCN1C=C/C(=C\C=C(C#N)C#N)c2ccccc21	none
O=C(c1ccc2c(=O)n3c(nc2c1)CCCCC3)N1CCN(c2ccc([N+](=O)[O-])cc2)CC1	none
COc1cc(CN2CCCC(C(=O)N3CCc4ccccc4C3)C2)cc(OC)c1OC (stereo not given)	TRPC4 act 55
CCOc1ccccc1CN1CCN(Cc2cccc3nonc23)CC1CCO (stereo not given)	TRPC4 inh -6
CCOC(=O)C(C)Sc1nc(-c2ccccc2)nc2ccccc12 (stereo not given)	none
O=C(C[n+]1cccc(CNC(=O)c2ccc(OC(F)F)cc2)c1)Nc1ccc(SC(F)F)cc1	TRPC4 inh -7
CCNc1nc(NCC)nc(N/N=C(\C)c2ccc(OC)cc2)n1	none
CCOC(=O)C1(CCOc2ccccc2)CCN(Cc2cc(OC)ccc2OC)CC1	TRPC4 act 98
CCOC(=O)C1CCN(C(=O)C2CCC(=O)N(CC3CCCCC3)C2)CC1 (stereo not given)	none
